The values that follow come from ChEMBL document CHEMBL1124609, “Synthesis and anticonvulsant properties of 2,3,3a,4-tetrahydro-1H-pyrrolo[1,2-a]benzimidazol-1-ones” (J Med Chem, 1989).

Bounds are passed on as bounds.

For data set [1], the species on record is Rattus norvegicus. The data set is described as follows: Anticonvulsant activity against maximal electroshock seizures(MES) in rats. The format is functional. The method, boiled down: (§1)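 Adult male Wistar rats (200-250 g), groups of 10, dosed ip in 80% DMSO/20% distilled water. 60 min later a 50-mA, 60-Hz alternating current was given through ear electrodes for 0.2 s. Protection was absence of tonic hind limb extension. ED50 (±95% confidence limits) by Litchfield and Wilcoxon.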

Data set [2] in a line: Relative lipophilicity. The format is physicochemical. To be noted: reversed-phase TLC, acetone/water 2:1. The method, boiled down:
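Reversed-phase TLC on silanized silica gel plates dried 1 h at 105 °C, with acetone/water 2:1 v/v as mobile phase. Compounds were applied from chloroform solution (3 mg/mL). Rf is the mean of five runs with different plate positions, and RM = log[(1/Rf) - 1].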

For data set [3], the species on record is Mus musculus. The data set is described as follows: Anticonvulsant activity against audiogenic seizures in DBA/2 mice. It counts as functional. The essentials:
(§2)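 DBA/2 mice of either sex (6-12 g, 21-25 days old), dosed ip in 80% DMSO/20% distilled water. 45 min later exposed to a mixed-frequency 109-dB sound for up to 60 s. Latency to and incidence of wild running, clonus, tonus and respiratory arrest were scored. ED50 (±95% confidence limits) by Litchfield and Wilcoxon.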

Data set [4] is filed under the species Rattus norvegicus. The data set is described as follows: Compound was tested for its activity against tonic hind limb extension in MES test in rats; Completely antagonized. It counts as functional, Hindlimb. The essentials: as §1
The species named for data set [5] is Mus musculus. The data set is described as follows: Compound was tested for its activity against clonic seizures phase in […] mice; Completely protected. It counts as functional. The method, boiled down:
as §2

As for `O=C1CCC2(c3ccc(Cl)cc3)Nc3ccc(Cl)cc3N12` (centres undefined), the ED50 – broadly, the dose that gives a 50% effect, or the effect in half of the subjects – in data set [1] amounted to 501 µmol/kg; in data set [3] it was 347 µmol/kg. In data set [2], this compound registered an RM of 0.073.
Regarding `Cc1ccc2c(c1)N1C(=O)CCC1(C)N2` (centres undefined), the ED50 in data set [1] stood at 197 µmol/kg; in data set [3], 122 µmol/kg. The same compound gave an RM in data set [2] of -0.279.
As for `O=C1CCC2(c3ccc(F)cc3)Nc3ccc(Cl)cc3N12` (centres undefined), the ED50 in data set [1] was found to be 198 µmol/kg; in data set [3], 178 µmol/kg. This compound also returned an RM in data set [2] of 0.028.
With `O=C1CCC2(c3ccccc3)Nc3cc(Cl)ccc3N12` (centres undefined), the ED50 is 126 µmol/kg in data set [1] and 95.9 µmol/kg in data set [3]. Besides, in data set [2], the RM is -0.007.
With `O=C1CCC2(c3ccc(F)cc3)Nc3cc(Cl)ccc3N12` (centres undefined), the results for the median effective dose (ED50) in data set [1] and in data set [3] were 105 µmol/kg and 87.3 µmol/kg, respectively. The compound also had an RM in data set [2] of 0.019.
As for `Cc1ccc2c(c1)NC1(C)CCC(=O)N21` (centres undefined), the ED50 in data set [1] amounted to 141 µmol/kg; in data set [3], 97.7 µmol/kg. Besides, the RM in data set [2] is listed as -0.284.
`O=C1CCC2(c3ccc(Cl)cc3)Nc3ccccc3N12` (centres undefined): the figures for the ED50 in data set [1] and in data set [3] were 234 µmol/kg and 166 µmol/kg, respectively. In data set [2], this compound gave an RM of -0.033.
As to `CC12CCC(=O)N1c1ccccc1N2` (centres undefined), the Activity was found to be 200 µM/kg in data set [4] and 100 µM/kg in data set [5]. Moreover, the ED50 came to 35.5 µmol/kg in data set [1] and 26.3 µmol/kg in data set [3]. This compound also yielded an RM in data set [2] of -0.341.
With `O=C1CCC2(c3ccccc3)Nc3ccccc3N12` (centres undefined), the 50% effective dose (ED50) was determined as 200 µmol/kg in data set [1] and 161 µmol/kg in data set [3]. In data set [2], this compound registered an RM of -0.131.
In the case of `CC12CCC(=O)N1c1ccc(Cl)cc1N2` (centres undefined), the ED50 turned out to be 88.2 µmol/kg in data set [1] and 79.4 µmol/kg in data set [3]. The RM in data set [2] is reported as -0.167.
With `CC12CCC(=O)N1c1ccc([N+](=O)[O-])cc1N2` (centres undefined), the ED50 in data set [1] and in data set [3] was above 600 µmol/kg in each case. Moreover, the RM in data set [2] is -0.187.
As to `O=C1CCC2(c3ccc(Cl)cc3)Nc3cc(Cl)ccc3N12` (centres undefined), the ED50 is 281 µmol/kg in data set [1] and 143 µmol/kg in data set [3]. This compound had an RM in data set [2] of 0.068.
As to `O=C1CCC2(c3ccc(F)cc3)Nc3ccccc3N12` (centres undefined), the 50% effective dose (ED50) came out at 575 µmol/kg in data set [1] and 356 µmol/kg in data set [3]. The same compound showed an RM in data set [2] of -0.084.
Consider `O=C1CCC2(c3ccccc3)Nc3ccc(Cl)cc3N12` (centres undefined), for which the ED50 in data set [1] was 271 µmol/kg; in data set [3], 179 µmol/kg. Besides, the RM in data set [2] is reported as -0.005.
For `CC12CCC(=O)N1c1cc([N+](=O)[O-])ccc1N2` (centres undefined) the same measures were above 600 µmol/kg, above 600 µmol/kg and -0.237.
On to `CC12CCC(=O)N1c1cc(Cl)ccc1N2` (centres undefined), for which the ED50 in data set [1] amounted to 234 µmol/kg; in data set [3], 148 µmol/kg. The same compound had an RM in data set [2] of -0.162.
As for `O=C1NC(=O)C(c2ccccc2)(c2ccccc2)N1` [PHENYTOIN], the ED50 in data set [1] was determined as 55.5 µmol/kg; in data set [3], 19.8 µmol/kg.
With `CCCC(CCC)C(=O)O` [VALPROIC ACID], the ED50 in data set [1] stood at 1890 µmol/kg; in data set [3], 1230 µmol/kg.
